core dimer inh: inhibitors of HCV core protein dimerization, primary screen, biochemical, TR-FRET, high-throughput; TR-FRET GST/Flag-core106 dimerization, 1536-well; inhibition, % at 5 µM; 0.33% of 300,000 active; AID 1899, 2009;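 active = inhibition above the mean of all tested compounds plus 3 SD, set per screening campaign, cut at about 45% in these data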
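Assay system: GST-tagged and Flag-tagged HCV core protein residues 1-106 / Times: compound-protein-antibody incubation 4 h at 22.5 °C / Signal: time-resolved FRET, ex 340 nm, em 617 and 671 nm / Evaluation: % inhibition based on acceptor/donor emission ratio / Benchmarks: wells lacking GST-core106 and wells with excess unlabelled core106 / Repeats: singlicate, one well per compound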
TDP2 absorb: human TDP2 enzyme inhibitors, primary screen, biochemical, epi absorbance, recombinant enzyme. Tyrosyl-DNA phosphodiesterase 2 (Homo sapiens), O95551. T5PNP hydrolysis, p-nitrophenol absorbance 415 nm. inhibition, % at 12.8 µM. 0.34% of 370,000 active. AID 720702, 2013;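 active = inhibition above the mean of all tested compounds plus 3 SD, set per campaign, cut at about 25% in these data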
Target sequence (O95551 whole entry, looked up): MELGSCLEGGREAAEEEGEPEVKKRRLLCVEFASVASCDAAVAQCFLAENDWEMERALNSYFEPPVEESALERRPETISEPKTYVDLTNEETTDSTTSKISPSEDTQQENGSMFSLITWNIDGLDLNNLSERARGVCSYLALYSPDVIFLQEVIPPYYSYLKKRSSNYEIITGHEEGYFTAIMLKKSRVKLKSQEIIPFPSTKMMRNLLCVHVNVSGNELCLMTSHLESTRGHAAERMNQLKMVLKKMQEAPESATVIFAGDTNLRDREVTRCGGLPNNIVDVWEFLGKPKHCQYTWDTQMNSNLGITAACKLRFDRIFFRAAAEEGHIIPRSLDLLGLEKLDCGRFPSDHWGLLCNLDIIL
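test system = human TDP2 enzyme | input = TDP2 enzyme at 120 nM final | medium = 50 mM Tris-HCl pH 7.5 with Mg2+, KCl, DTT, BSA | also added = T5PNP substrate, 5 mM | times = 2 h at 37 °C | technique = epi absorbance | benchmarks = high control without enzyme, low control DMSO plus TDP2 | replication = each compound tested once, singlicate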
LEDGF integ inh: blockers of LEDGF/p75-dependent integrase strand transfer – biochemical, TR-FRET, high throughput, primary screen | inhibition, % at 3.7 µM | AID 743269, 2014 | TR-FRET IN-LEDGF/p75 DNA integration, Eu/Cy5 | 0.64% of 370,000 active;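 active = inhibition above the screen-wide mean plus 3 SD, cut at about 13% in these data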;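 note: signal is the Cy5 over europium emission ratio at 671 and 618 nm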
MBD2 DNA inh: inhibitors of MBD2 binding to methylated DNA, primary screen, biochemical, TR-FRET, DNA-binding domain, human | Methyl-CpG-binding domain protein 2 (Homo sapiens), Q9UBB5 | MBD2 binding to methylated oligonucleotide | inhibition, % at 4.4 µM | 0.31% of 370,000 active | AID 686964, 2013; in the data active = inhibition above about 13%
UHRF1 MBD2 ctr: UHRF1 methylated DNA binding inhibitors, primary screen, counter-screen for MBD2 inhibitor project, biochemical, TR-FRET, human UHRF1, single concentration. 0.75% of 370,000 active. E3 ubiquitin-protein ligase UHRF1 (Homo sapiens), Q96T88. UHRF1 binding to methylated oligo. inhibition, % at 4.4 µM; in the data active = inhibition above about 21%;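 note: UHRF1 SRA domain binding a hemimethylated CpG hairpin DNA probe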
UHRF1 DNA bind: UHRF1 methylated DNA binding inhibitors, counter-screen for MBD2 inhibitor project, biochemical, TR-FRET, human UHRF1; shares compounds with MBD2 DNA inh; UHRF1 binding to methylated oligonucleotide; inhibition, % at 4.4 µM; 25% of 1,000 active; AID 720530, 2013; in the data active = inhibition above about 21%;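 note: UHRF1 SRA domain binding a labeled hemimethylated CpG hairpin DNA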
MBD2 confirm: inhibitors of MBD2 binding to methylated DNA, confirmation, biochemical, TR-FRET, DNA-binding domain, human; TR-FRET MBD2-DBD binding to methylated oligonucleotide; shares compounds with MBD2 DNA inh; inhibition, % at 4.4 µM; 26% of 1,000 active
TDP2 inh conf: human TDP2 enzyme inhibitors, retest, confirmation, biochemical, epi absorbance, recombinant enzyme; absorbance read-out; 22% of 1,100 active; shares compounds with TDP2 absorb; inhibition, % at 12.8 µM; AID 743263, 2014; in the data active = inhibition above about 25%
IN multimer up: HIV-1 IN multimer formation enhancers, counter-screen for LEDGF/p75 integration inhibitor project, biochemical, TR-FRET | activation, % at 7.7 µM | 17% of 2,000 active | TR-FRET HIV-1 integrase multimerization | shares compounds with LEDGF integ inh; in the data active = activation above about 8.9%
TR-FRET interf: TR-FRET optical interference artefacts, confirmation, artefact control for LEDGF/p75-dependent integration inhibitor project, biochemical, HIV-1 IN multimerization. 2,000 tested, under 10 active. TR-FRET optical interference counterscreen. inhibition, % at 7.7 µM. shares compounds with LEDGF integ inh;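 active = inhibition above the mean over all tested compounds plus 3 SD, which no compound reached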
LEDGF integ conf: inhibitors of HIV-1 IN-LEDGF/p75 DNA integration, confirmation, biochemical, TR-FRET; shares compounds with LEDGF integ inh; TR-FRET LEDGF/p75-dependent HIV-1 integration; inhibition, % at 3.7 µM; 36% of 2,000 active; AID 1053136, 2014
Each line names hits and unclear results; the compound was inactive in the other large screens (follow-up assays come after a bar, where shown). Sampled rows, rich in hits. Any-hit rate of the full collection: about 1.8%. Cut-off read from the data, not from the text of the source, unless noted: active = inhibition above about 14%; inactive = the rest.

Nc1ccc2nc(-c3cccc(-c4nc5ccc(N)cc5[nH]4)c3)[nH]c2c1	LEDGF integ inh 16.2, MBD2 DNA inh 13.6, UHRF1 MBD2 ctr 25.6 | UHRF1 DNA bind inactive | MBD2 confirm inactive | IN multimer up 59.9 | TR-FRET interf inactive | LEDGF integ conf inactive
Cc1c(O)cc2c(c1O)C(=O)CC(c1ccc(O)cc1)O2 (configuration not stated)	LEDGF integ inh 21.8, MBD2 DNA inh 15.1, UHRF1 MBD2 ctr 28.7 | UHRF1 DNA bind inactive | MBD2 confirm inactive | IN multimer up 36.8 | TR-FRET interf inactive | LEDGF integ conf 39.2
Cc1cccc(NC(=O)Cc2ccc(-c3ccccc3)cc2)n1	none
CN(C)S(=O)(=O)c1ccc(NC(=O)CN2CCCCCC2)cc1	none
COc1ccc2nc(-c3ccco3)c(-c3ccco3)nc2c1	LEDGF integ inh 64.5, MBD2 DNA inh 20.1, UHRF1 MBD2 ctr 77.5 | UHRF1 DNA bind 24.6 | MBD2 confirm inactive | IN multimer up inactive | TR-FRET interf inactive | LEDGF integ conf 49.7
CCCCCCCCN1C(=O)[C@H](CC(=O)NCc2ccccc2)C[C@@]2(C(=O)OCC)CCCC=C12	none (no result: core dimer inh)
COc1ccc(S(=O)(=O)/N=C2/NC(=O)/C(=C/c3ccco3)S2)cc1	LEDGF integ inh 38.7, MBD2 DNA inh 21.6, UHRF1 MBD2 ctr 75.8 | UHRF1 DNA bind inactive | MBD2 confirm inactive | IN multimer up inactive | TR-FRET interf inactive | LEDGF integ conf inactive
O=C(NC(=S)Nc1ccc(Br)cn1)c1cccs1	LEDGF integ inh 19.0, MBD2 DNA inh 14.0, UHRF1 MBD2 ctr 36.7 | UHRF1 DNA bind inactive | MBD2 confirm inactive | IN multimer up inactive | TR-FRET interf inactive | LEDGF integ conf inactive
Cc1c(N)cc(N)cc1C(=O)O	TDP2 absorb 31.1, LEDGF integ inh 73.9, MBD2 DNA inh 25.9, UHRF1 MBD2 ctr 73.2 | UHRF1 DNA bind inactive | MBD2 confirm inactive | TDP2 inh conf inactive | IN multimer up inactive | TR-FRET interf inactive | LEDGF integ conf inactive
Cc1nnc(SCC(=O)Nc2c(Cl)cccc2Cl)[nH]c1=O	none
COC(=O)[C@]12C[C@H](CC(=O)NCc3cccc(C(F)(F)F)c3)C(=O)N(Cc3ccc4c(c3)OCO4)C1=C[C@H](C(C)(C)C)O[C@@H]2C	none (no result: core dimer inh)
O=S(=O)(Nc1cc2nc3ccccc3nc2n1Cc1ccccc1)c1ccc(Cl)cc1	TDP2 absorb 107.2, LEDGF integ inh 24.0, MBD2 DNA inh 16.1 | UHRF1 DNA bind inactive | MBD2 confirm 18.0 | TDP2 inh conf 93.3 | IN multimer up inactive | TR-FRET interf inactive | LEDGF integ conf 72.6
COc1ccccc1-n1c(SCC(N)=O)nnc1-c1ccc(S(=O)(=O)N2CCCCC2)cc1	none
COc1ccc(-c2cc(=O)[nH][nH]2)cc1OC	TDP2 absorb 87.1, LEDGF integ inh 41.6, MBD2 DNA inh 15.9 | UHRF1 DNA bind inactive | MBD2 confirm inactive | TDP2 inh conf inactive | IN multimer up inactive | TR-FRET interf inactive | LEDGF integ conf inactive
CCc1nnc(NC(=O)c2ccc(COc3ccccc3C)o2)s1	none
O=C1C(=Cc2ccco2)CCC1=Cc1ccco1	LEDGF integ inh 91.2, MBD2 DNA inh 102.9, UHRF1 MBD2 ctr 99.8 (no result: core dimer inh) | UHRF1 DNA bind 96.1 | MBD2 confirm 53.4 | IN multimer up 14.4 | TR-FRET interf inactive | LEDGF integ conf 92.9
N[C@@H](Cc1ccc(O)c(O)c1)C(=O)O	LEDGF integ inh 89.4, MBD2 DNA inh 34.1, UHRF1 MBD2 ctr 66.8 (no result: core dimer inh) | UHRF1 DNA bind 96.3 | MBD2 confirm 58.6 | IN multimer up 53.0 | TR-FRET interf inactive | LEDGF integ conf 93.3
O=C(O)CC(C(=O)O)N1C(=O)/C(=C/C=C/c2ccco2)SC1=S (configuration not stated)	LEDGF integ inh 88.8, MBD2 DNA inh 108.8, UHRF1 MBD2 ctr 100.0 | UHRF1 DNA bind 92.0 | MBD2 confirm 58.6 | IN multimer up 36.6 | TR-FRET interf inactive | LEDGF integ conf 94.1
S=C(NC1CC1)SCc1ccco1	LEDGF integ inh 34.7, MBD2 DNA inh 23.8, UHRF1 MBD2 ctr 53.6 (no result: core dimer inh) | UHRF1 DNA bind inactive | MBD2 confirm inactive | IN multimer up inactive | TR-FRET interf inactive | LEDGF integ conf inactive
C=CCN1[C@@H](Cc2ccccc2)COc2cccc(F)c2S1(=O)=O	none (no result: core dimer inh)
Cc1[nH][nH]c(=O)c1C(c1c(C)[nH][nH]c1=O)c1cn(Cc2ccc(F)cc2)c2ccccc12	none (no result: TDP2 absorb, LEDGF integ inh, MBD2 DNA inh, UHRF1 MBD2 ctr)
CSc1nc(N(CCO)CCO)c2sc3nc(-c4ccco4)c4c(c3c2n1)CCC4	LEDGF integ inh 15.8, MBD2 DNA inh 18.5, UHRF1 MBD2 ctr 24.1 (no result: core dimer inh) | UHRF1 DNA bind 30.7 | MBD2 confirm 36.2 | IN multimer up 11.9 | TR-FRET interf inactive | LEDGF integ conf 52.9
Cc1ccc(/C=N/NC(=O)c2nnn(-c3nonc3N)c2CN(C)C)o1	none

High-throughput results from PubChem.
